Source: publication PMC3495079 (Biochemistry, 2012)

Columns and labels:
CeDcpS [1] = target: T1, CeDcpS (Caenorhabditis elegans, UniProt G5EFS4); experiment: Fluorescence titration; assay type: binding, C. elegans; settings: for Equilibrium association constant KAS, CeDcpS: 20 °C, 50 mM Tris HCl, 200 mM KCl, 0.5 mM EDTA, 1 mM DTT, pH 7.6
T1 sequence (G5EFS4 1-311): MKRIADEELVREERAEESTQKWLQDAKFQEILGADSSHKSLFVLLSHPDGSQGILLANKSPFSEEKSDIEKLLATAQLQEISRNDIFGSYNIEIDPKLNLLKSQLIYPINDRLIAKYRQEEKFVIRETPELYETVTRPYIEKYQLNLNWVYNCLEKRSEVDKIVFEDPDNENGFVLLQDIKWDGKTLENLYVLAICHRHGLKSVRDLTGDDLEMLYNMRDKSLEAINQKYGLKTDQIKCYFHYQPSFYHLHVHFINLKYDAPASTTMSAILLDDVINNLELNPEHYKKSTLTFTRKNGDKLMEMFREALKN
How it was run: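 His-tagged CeDcpS was expressed in E. coli and purified by Ni-NTA and gel filtration. Binding was read as quenching of intrinsic Trp fluorescence using time-synchronized titration. Ligand solutions of increasing concentration (5 μM–2 mM) were added to 0.2 μM initial protein. Excitation was 280 nm and emission 340 nm, corrected for dilution and inner filter. KAS was fitted by non-linear regression and reported as a weighted average of 3–5 titrations.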

HsDcpS [2] = target: T2, HsDcpS (Homo sapiens, UniProt Q96C86); experiment: HPLC analysis of cap analog hydrolysis by recombinant DcpS; assay type: biochemical; settings: for Hydrolysis by DcpS (HPLC): up to 24 h
T2 sequence (Q96C86 1-337): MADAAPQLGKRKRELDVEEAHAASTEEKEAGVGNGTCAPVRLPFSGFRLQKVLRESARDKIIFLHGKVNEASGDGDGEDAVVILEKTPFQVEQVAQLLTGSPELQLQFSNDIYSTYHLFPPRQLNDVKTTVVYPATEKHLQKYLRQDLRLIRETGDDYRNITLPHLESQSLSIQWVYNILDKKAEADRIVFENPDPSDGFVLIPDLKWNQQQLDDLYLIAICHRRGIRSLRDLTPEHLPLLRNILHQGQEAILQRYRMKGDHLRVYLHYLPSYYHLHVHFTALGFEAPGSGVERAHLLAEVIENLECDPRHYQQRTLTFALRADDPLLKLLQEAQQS
How it was run: (§1)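 His-tagged recombinant enzyme was expressed in E. coli and purified by Ni-NTA and gel filtration. Cap analog (15 μM) was preincubated 10 min, then DcpS was added at 0.02 or 0.2 μM. Buffers were Tris/MgAc/(NH4)2SO4 at 37 °C, or Tris/KCl/EDTA/DTT at 20 °C. Aliquots were taken at 5–60 min and 24 h and heat-stopped (97 °C, 2.5 min). Reverse-phase HPLC used a methanol/KH2PO4 gradient with A260 and fluorescence detection. Products were identified by retention time, and % substrate hydrolyzed was recorded.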

HsDcpS [3] = target: T2, HsDcpS; experiment: Fluorescence titration; assay type: binding; settings: ratio of KAS values
AsDcpS [4] = target: T3, AsDcpS (Ascaris suum, UniProt D3K0N9); experiment: HPLC analysis of cap analog hydrolysis by recombinant DcpS; assay type: biochemical, A. suum; settings: 15 μM substrate; for Hydrolysis by DcpS (HPLC): up to 24 h
T3 sequence (D3K0N9 whole entry): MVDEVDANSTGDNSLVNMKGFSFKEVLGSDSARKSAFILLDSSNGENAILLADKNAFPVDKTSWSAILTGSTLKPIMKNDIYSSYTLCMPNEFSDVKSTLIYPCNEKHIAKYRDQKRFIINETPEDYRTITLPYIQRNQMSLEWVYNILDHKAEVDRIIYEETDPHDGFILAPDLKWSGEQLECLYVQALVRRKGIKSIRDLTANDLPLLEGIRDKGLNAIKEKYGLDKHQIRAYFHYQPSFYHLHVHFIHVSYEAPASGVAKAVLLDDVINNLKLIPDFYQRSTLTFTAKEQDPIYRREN

CeDcpS [5] = target: T1, CeDcpS; experiment: Inhibition of DcpS hydrolysis of m^7GpppG, HPLC; assay type: biochemical, C. elegans
How it was run: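 Recombinant His-tagged C. elegans DcpS was expressed in E. coli and purified by Ni-NTA and gel filtration. Enzyme at 0.02 μM, m7GpppG 15 μM, test compound 0.1–50 μM, in 50 mM Tris HCl, 200 mM KCl, 0.5 mM EDTA, 1 mM DTT, pH 7.6. Preincubated 10 min, reacted 10 min at 20 °C, heat-stopped, products by reverse-phase HPLC. IC50 taken from conversion versus concentration; Ki from tight-binding competitive equation.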

HsDcpS [6] = target: T2, HsDcpS; settings: 20 °C, 50 mM Tris HCl, 200 mM KCl, 0.5 mM EDTA, 1 mM DTT, pH 7.6; cited from earlier work
AsDcpS [7] = target: T3, AsDcpS; experiment: Fluorescence titration; assay type: binding, A. suum; settings: for Equilibrium association constant KAS, AsDcpS: 20 °C, 50 mM Tris HCl, 200 mM KCl, 0.5 mM EDTA, 1 mM DTT, pH 7.6
CeDcpS [8] = target: T1, CeDcpS; experiment: HPLC analysis of cap analog hydrolysis by recombinant DcpS; assay type: biochemical, C. elegans; settings: 15 μM substrate; for Hydrolysis by DcpS (HPLC): up to 24 h
How it was run: as §1

ScDcpS [9] = target: T4, ScDcpS (Saccharomyces cerevisiae, UniProt Q06151); experiment: as above; assay type: biochemical, S. cerevisiae; settings: 15 μM substrate, up to 24 h
T4 sequence (Q06151 whole entry): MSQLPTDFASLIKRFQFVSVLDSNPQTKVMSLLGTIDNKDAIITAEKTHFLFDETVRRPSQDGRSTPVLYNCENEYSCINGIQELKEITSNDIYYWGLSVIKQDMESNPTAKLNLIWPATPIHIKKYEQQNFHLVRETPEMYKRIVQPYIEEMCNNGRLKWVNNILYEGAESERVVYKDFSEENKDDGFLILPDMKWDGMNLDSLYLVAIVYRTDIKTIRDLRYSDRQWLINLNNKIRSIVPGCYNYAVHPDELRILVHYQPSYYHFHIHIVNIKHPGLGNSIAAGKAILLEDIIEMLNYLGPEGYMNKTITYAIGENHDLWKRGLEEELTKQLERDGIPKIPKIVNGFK
How it was run: as §1

HsDcpS [10] = target: T2, HsDcpS; experiment: Inhibition of DcpS hydrolysis of m^7GpppG, HPLC; assay type: biochemical
AsDcpS [11] = target: T3, AsDcpS; experiment: Inhibition of DcpS hydrolysis of m^7GpppG, HPLC; assay type: biochemical, A. suum
ScDcpS [12] = target: T4, ScDcpS; experiment: Inhibition of DcpS hydrolysis of m^7GpppG, HPLC; assay type: biochemical, S. cerevisiae
How it was run: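 Yeast DcpS (His-tagged, E. coli-expressed, Ni-NTA plus gel filtration) used at 0.10 μM to give 50% uninhibited conversion in 10 min. Substrate m7GpppG 15 μM; test compound 0.1–50 μM; buffer 50 mM Tris HCl, 200 mM KCl, 0.5 mM EDTA, 1 mM DTT, pH 7.6; 20 °C. Stopped at 97 °C for 2.5 min, analysed by reverse-phase HPLC. IC50 from substrate-conversion plot; Ki via tight-binding competitive equation.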

[13] = system: recombinant C. elegans decapping scavenger; experiment: Competitor inhibition of CeDcpS hydrolytic activity; assay type: biochemical
[14] = condition (2): 20 °C, pH 7.6, 15 μM substrate, 0.2 μM DcpS
[15] = condition (1): 37 °C, pH 8.0, 0.02 or 0.2 μM DcpS
[16] = condition (2): 20 °C, pH 7.6, 0.2 μM DcpS
[17] = condition (2): 20 °C, pH 7.6, 0.02 μM DcpS

Question: For C[n+]1cn([C@@H]2O[C@H](COP(=O)(O)OP(=O)([O-])O)[C@@H](O)[C@H]2O)c2nc(N)[nH]c(=O)c21 [m^7GDP, 7-methylguanosine diphosphate], which Kd (CeDcpS [1]) is on record?
Answer: Its Kd is 10.3 nM.

Question: What about the “Hydrolysis by DcpS (HPLC)” value (HsDcpS [2]; condition (1): 37 °C, pH 8.0, 15 μM substrate, 0.02 or 0.2 μM DcpS) of the same compound?
Answer: The value was “not degraded”.

Question: What about the “Hydrolysis by DcpS (HPLC)” value (HsDcpS [2]; [14]) of the same compound?
Answer: Its value is “resistant to cleavage”.

Question: What about the “Fold higher affinity of human DcpS compared to m^7GMP” value (HsDcpS [3]) of the same compound?
Answer: Its value is 6 fold.

Question: What about the “Hydrolysis by DcpS (HPLC)” value (AsDcpS [4]; [15]) of the same compound?
Answer: The value was “not degraded”.

Question: And the “Hydrolysis by DcpS (HPLC)” value (AsDcpS [4]; [16])?
Answer: Its value is “resistant to cleavage”.

Question: And the IC50 (CeDcpS [5])?
Answer: The IC50 was 2170 ± 130 nM.

Question: What about the Ki (CeDcpS [5]) of the same compound?
Answer: The Ki was 156 ± 20 nM.

Question: What about the “Equilibrium association constant KAS, HsDcpS” value (HsDcpS [6]) of the same compound?
Answer: Its value is 114 ± 8 µM⁻¹.

Question: What about the Kd (AsDcpS [7]) of the same compound?
Answer: The Kd was 5.4 nM.

Question: And the “Hydrolysis by DcpS (HPLC)” value (CeDcpS [8]; [15])?
Answer: Its value is “not degraded”.

Question: And the “Hydrolysis by DcpS (HPLC)” value (CeDcpS [8]; [16])?
Answer: Its value is “resistant to cleavage”.

Question: And the “Hydrolysis by DcpS (HPLC)” value (ScDcpS [9]; [15])?
Answer: The value was “not degraded”.

Question: What about the “Hydrolysis by DcpS (HPLC)” value (ScDcpS [9]; [16]) of the same compound?
Answer: The value was “resistant to cleavage”.

Question: And the IC50 (HsDcpS [10])?
Answer: The IC50 was 4170 ± 500 nM.

Question: And the IC50 (AsDcpS [11])?
Answer: Its IC50 is 1440 ± 110 nM.

Question: What about the IC50 (ScDcpS [12]) of the same compound?
Answer: Its IC50 is 3950 ± 230 nM.

Question: What about the Ki (ScDcpS [12]) of the same compound?
Answer: Its Ki is 36 ± 2 nM.

Question: Which results are given for Cn1c[n+]([C@@H]2O[C@H](COP(=O)([O-])OP(=O)(O)OP(=O)(O)O)[C@@H](O)[C@H]2O)c2nc(N)[nH]c(=O)c21 [m^7GTP]?
Answer: Rate of degradation by HsDcpS, fold slower than by AsDcpS and CeDcpS (HsDcpS [2]; condition (2), 0.02 μM DcpS, Figure 3): 2 fold; Hydrolysis by DcpS (HPLC, Figure 3) (HsDcpS [2]; condition (2): 20 °C, pH 7.6, 15 μM substrate, 0.02 μM DcpS, 60 min or 24 h): efficiently hydrolyzed; Hydrolysis by DcpS (HPLC, Figure 3) (AsDcpS [4]; [17]): efficiently hydrolyzed; Hydrolysis by DcpS (HPLC, Figure 3) (CeDcpS [8]; [17]): efficiently hydrolyzed

Question: What does the source list for C[n+]1cn([C@@H]2O[C@H](COP(=O)(O)O)[C@@H](O)[C@H]2O)c2nc(N)[nH]c(=O)c21 [m^7GMP, 7-methylguanosine monophosphate]?
Answer: Equilibrium association constant KAS, CeDcpS (CeDcpS [1]): 8.00 ± 0.65 µM⁻¹; Equilibrium association constant KAS, HsDcpS (HsDcpS [6]): 19 ± 1 µM⁻¹; Equilibrium association constant KAS, AsDcpS (AsDcpS [7]): 26.35 ± 1.84 µM⁻¹; Competitor concentration for 50% inhibition, fold higher than for m^7GDP [13]: about 20 fold

Question: For CN(C)c1nc2c(c(=O)[nH]1)[n+](C)cn2[C@@H]1O[C@H](COP(=O)(O)O)[C@@H](O)[C@H]1O [m3^2,2,7GMP], which “Equilibrium association constant KAS, CeDcpS” value (CeDcpS [1]) is on record?
Answer: Its value is 2.88 ± 0.67 µM⁻¹.

Question: What about the “Equilibrium association constant KAS, AsDcpS” value (AsDcpS [7]) of the same compound?
Answer: The value was 0.28 ± 0.27 µM⁻¹.

Question: Which “Hydrolysis by DcpS (HPLC)” value (HsDcpS [2]; [14]) does the source give for C[n+]1cn([C@@H]2O[C@H](COP(=O)(O)OP(=O)(O)OP(=O)(O)OC[C@H]3O[C@@H](n4c[n+](C)c5c(=O)[nH]c(N)nc54)[C@H](O)[C@@H]3O)[C@@H](O)[C@H]2O)c2nc(N)[nH]c(=O)c21 [m^7Gpppm^7G] here?
Answer: The value was “significantly slower than that of m^7GpppG”.

Question: What about the “Hydrolysis by DcpS (HPLC)” value (AsDcpS [4]; [16]) of the same compound?
Answer: Its value is “significantly slower than that of m^7GpppG”.

Question: What about the “Hydrolysis by DcpS (HPLC)” value (CeDcpS [8]; [16]) of the same compound?
Answer: The value was “significantly slower than that of m^7GpppG”.

Question: What about the “Hydrolysis by DcpS (HPLC)” value (ScDcpS [9]; [16]) of the same compound?
Answer: The value was “significantly slower than that of m^7GpppG”.
